Dynein cargo inh: blocks dynein driven cargo transport along microtubules | 220,000 tested, 0.47% active | z-score, hits read low | 3617.4 mouse cells, GR-EGFP nuclear translocation imaging; test concentration mostly 20 µM; stimulated with dexamethasone, 1 µM; active compounds read low | AID 1381;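 active means plate z-score of nuclear minus cytoplasmic receptor signal below a set negative limit, without overly bright fluorescence or cell loss, cut at about -3.5 in these data, passing the limit was not always enough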;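 further: z-score of nuclear minus cytoplasmic ring GR-EGFP intensity difference per well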
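Buffer or medium: tetracycline-free induction medium containing charcoal-stripped FBS / Reagent: dexamethasone agonist, 1.0 µM final, for 30 min / Technique: automated 10x imaging of fixed Hoechst-stained cells / Times: induction 48 h, compound 1 h, agonist 30 min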
CHOP inhibitor: blocks CHOP induction under ER stress; CHO-K1 CHOP-promoter luciferase, tunicamycin-induced, 15-18 h; inhibition, % at 10 µM; 220,000 tested, 3.8% active;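 active means compounds that reduced the stress-induced luciferase reporter signal by more than about 70% of percent inhibition, limit read from the data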;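 further: 0% = tunicamycin plus vehicle and 100% = wells without tunicamycin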
UPR XBP1 act: adaptive UPR (XBP1) activation. CHO-XBP1 luciferase reporter, IRE1-XBP1 UPR activation, luminescence; percent of tunicamycin response, DMSO as zero. activation, % at 20 µM. 330,000 tested, 0.33% active;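 active means versus positive control, 20 µM dose yields 30% or more activation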;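 further: 100% = tunicamycin at 10 µg/mL and 0% = DMSO only wells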
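Material: CHO-XBP1 cells stably carrying IRE1-XBP1-driven luciferase reporter / Amount: 1000 cells per well / Compound: 20 µM, 1% DMSO / Times: 6 h treatment, 37 °C / Detection: luciferase luminescence / Measure: % activation of reporter signal versus tunicamycin and DMSO controls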
L major viab: inhibitors of Leishmania major promastigote growth. Leishmania major promastigotes, resazurin fluorescence viability. inhibition, % at 10 µM. 200,000 tested, 9% active. AID 1063; in the data active means inhibition above about 50%;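 further: promastigotes grown with compound for 44 hours at 28 °C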
T cruzi inh: blocks replication of Trypanosoma cruzi; T. cruzi beta-gal in NIH3T3, luminescence, 90 h; inhibition, % (no concentration beside the values); 300,000 tested, 1.4% active; AID 1885;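 active means mean inhibition across valid replicates above about 55%, limit read from the data; inconclusive means mean below that limit but half or more replicates reach it; inactive means mean below it, under half of replicates reach it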;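 further: signal also drops with host cell toxicity which is not excluded here; 0% = plate median of DMSO wells and 100% = zero luminescence signal; higher percent means less beta-gal luminescence so fewer parasites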
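compound dosing = single 50 nL compound addition per well in DMSO | material = NIH/3T3 host cells with β-galactosidase reporter T. cruzi | input = 5,000 host fibroblasts per well | timing = ≥90 h infection period, 3 h prior cell attachment | read-out basis = percent inhibition of parasite-derived β-gal signal | detection = GalScreen β-gal luminescence, detergent lysis, 60 min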
UPR CHOP act: apoptotic UPR (CHOP) activation; CHO-CHOP luciferase reporter, luminescence; percent of tunicamycin response over DMSO baseline; AID 449763; activation, % at 10 µM; 330,000 tested, 0.34% active;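 active means at 10 µM dose, activation of 40% or more, normalized to positive control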;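 further: 100% = tunicamycin at 10 µg/mL and 0% = DMSO alone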
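Material: CHO-CHOP cells, stable luciferase reporter of PERK-eIF2a-CHOP signalling; quantity: 500 reporter cells seeded per well; buffer or medium: F12 medium containing 10% fetal bovine serum; compound: one dose, 10 µM in 0.5% DMSO; incubation: 6 h compound treatment, 37 °C; measured by: Steady-Glo luciferase luminescence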
* = called active by the depositor; ? = inconclusive; · = no result shown. The full list was thinned out, with hits kept by preference.

SMILES	Dynein cargo inh	CHOP inhibitor	UPR XBP1 act	L major viab	T cruzi inh	UPR CHOP act
Cc1cccc(OCCCC(=O)Nc2nc3ccccc3[nH]2)c1	0.33	73*	-1	-4	-41	-1
COc1ccccc1Nc1nc(-c2sc(NC(=O)CC(C)C)nc2C)cs1	-0.38	60	0	67*	11	0
O=C1C(Cl)=C(NCCCN2CCOCC2)C(=O)N1CCc1ccccc1	1.4	40	1	97*	8	0
Cc1csc(SCC(=O)Nc2cc([N+](=O)[O-])ccc2F)n1	·	·	-2	·	·	0
OC(CNC1CCCC1)COc1ccc(-c2ccccc2)cc1 (configuration not stated)	-0.37	-7	-2	98*	39	1
Cc1cc(C)cc(NC(=S)NCC2CCN(C(C)c3ccccc3)C2)c1 (configuration not stated)	0.17	-15	0	72*	43	0
CC(C)(C)c1ccccc1OCCOCCN1CCCCCC1	-0.61	-14	2	96*	56*	1
CN(Cc1ccccc1)C(=O)COC(=O)c1ccc[nH]c1=O	·	·	-4	·	·	0
CCOc1cc(/C=N/NC(=O)Cn2nc([N+](=O)[O-])cc2C)cc(Br)c1OCc1ccccc1F	-0.35	78*	16	1	37	1
CC(CN1CCN(Cc2ccccc2)CC1)c1ccccc1 (configuration not stated)	·	·	-4	·	-1	2
COC(=O)c1ccccc1-c1ccc(/C=N/Nc2nc(N3CCCC3)nc(N3CCCC3)n2)o1	0.046	-1	-2	·	36	8
CC(C)c1nnc(SCC(=O)Nc2ccc3c(c2)OCCO3)n1C	·	·	-2	·	-9	-1
CC(C)(C)OC(=O)N[C@@H](C(=O)OC(C)(C)C)c1ccc(Br)cc1	·	·	-2	·	·	-1
O=C(CCc1ccc(Oc2cc([N+](=O)[O-])cc([N+](=O)[O-])c2)cc1)N1CCCCCC1	0.015	50	25	98*	68*	1
O=C(COc1ccc(Cl)cc1)Nc1ncc([N+](=O)[O-])s1	-0.82	33	·	11	-4	·
CCOc1ccc(C(=O)NC(=S)Nc2ccccc2N2CCC(C)CC2)cc1[N+](=O)[O-]	-0.45	-4	-2	3	55*	0
COc1ccc(CN(C)C(=O)c2cccc(C(=O)N(C)Cc3ccc(OC)cc3)c2)cc1	·	·	1	·	-2	0
CCCC(=O)NC(c1ccc(N(C)C)cc1)c1c(O)ccc2ccccc12 (configuration not stated)	-1.1	14	-3	100*	2	3
OC(COc1ccc2ccccc2c1Br)Cn1cnc(-c2ccccc2)c1 (configuration not stated)	-0.84	76*	-3	1	23	-2
CN(C)c1nc(N)ncc1-c1ccc(Oc2ccccc2)cc1	·	·	-1	·	70*	3
Cc1ccccc1N1C(=O)C(Oc2ccc(Cl)cc2)C1CNCCCOC(C)C (configuration not stated)	-0.69	36	-2	93*	17	1
NS(=O)(=O)c1ccc(NS(=O)(=O)c2ccc(NC(=S)Nc3ccccc3)cc2)cc1	-1.5	-4	-3	-3	-6	-1
NC(=O)c1ccccc1NS(=O)(=O)c1ccc(S(=O)(=O)N2CCCC2)cc1	·	·	-1	·	·	-3
Cc1ccccc1NC(=S)NCCc1ccccc1	-0.6	-22	-4	0	-6	2
CC(C)C(=O)Nc1nnc(CSCc2ccccc2F)s1	-0.14	-1	2	91*	2	3
CCC(C)n1c(S(=O)(=O)O)nc2ccccc21 (configuration not stated)	0.17	34	0	-5	4	-1
